This is a sample that favours compounds with a hit; in the whole collection about 4.9% have one here.
STAT3 inh – inhibitors of IL-6 induced STAT3 signaling | inhibition, % at 5.5 µM | U3A cells, IL-6 STAT3-luciferase reporter, luminescence; host cell line lacks STAT1 | actives 0.89% (n = 190,000);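 active = inhibition above the mean inhibition across all screened compounds plus 3 SD, cut at about 44% in these data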;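 also: 0% = DMSO only wells and 100% = 100 µM nifuroxazide control wells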
NF-kB neuron act – raises NF-kB expression in human neuronal cells; fold change at 12.5 µM; actives 1.6% (n = 190,000); NF-kB reporter expression; hits give high values; in the data active = fold change above about 3.3
STAT1 act-1 – STAT1 signaling activation | NIH 3T3 STAT1-luciferase reporter, IFN-gamma, luminescence; 100% = IFN-gamma alone, no compound | activation (% of control), % at 5.5 µM | actives 2.6% (n = 200,000);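 active = activation above the screen-wide mean activation plus 3 SD, cut at about 130% in these data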;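 also: raw ratio to IFN-gamma control signal so 100% means no change and 0% no light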
STAT3 act-1 – activators of IL-6 induced STAT3 signaling. U3A cells, IL-6 STAT3-luciferase reporter, luminescence; 100% = signal with IL-6 EC80 alone. activation (% of control), % at 5.6 µM. actives 0.91% (n = 190,000);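 active = activation above the screen-wide mean of compound activation plus 3 SD, cut at about 130% in these data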;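 also: 0% = background luminescence of wells with medium and substrate only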
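Detection: reporter luminescence signal / Assay system: STAT1-lacking human U3A cells, STAT3 luciferase reporter / Incubation: compound pre-incubation 1 h before IL-6, then 6 h stimulation at 37 °C / Control set: IL-6-only high control / Read-out: % activation relative to IL-6 control / Probe or stimulus: Interleukin-6, 33 ng/mL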
STAT1 inh – reduces IFN-gamma driven STAT1 reporter signal; NIH 3T3 STAT1-luciferase reporter, luminescence; inhibition, % at 5.5 µM; actives 0.35% (n = 200,000); AID 920;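 active = inhibition above a set limit, the mean inhibition across all tested compounds plus 3 SD, cut at about 34% in these data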;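 also: 0% = IFN-gamma with DMSO and 100% = IFN-gamma with 300 µM nifuroxazide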
APP 5'UTR act – APP 5'UTR luciferase reporter activation; SH-SY5Y APP 5'UTR luciferase reporter, luminescence; zero percent = DMSO vehicle wells; activation, % at 2 µM; actives 1% (n = 190,000); AID 1276;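 active = activation above a set limit, based on mean plus 3 SD of controls, cut at about 140% in these data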
STAT3 act-2 – STAT3 activation, confirmation assay | shares compounds with STAT3 act-1 | U3A STAT3-luciferase reporter, IL-6 potentiation, luminescence; U3A cells lack STAT1; 100 means same as IL-6 alone | potentiation (% of control), % at 5.7 µM | actives 64% (n = 1,200) | AID 1267;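 active = percent activation of the STAT3 luciferase reporter above a set limit taken from the earlier primary screen, cut at about 130% in these data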;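 also: 0% = background signal of medium plus substrate and 100% = median of IL-6 with DMSO wells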
NFkB act STAT3ct – activates NF-kappaB, counter-screen to STAT3 activators; shares compounds with STAT3 act-1; human cells, NF-kappaB reporter activation; activation (% of control), % at 5.7 µM; actives 11% (n = 1,200); AID 1309; in the data active = activation above about 120%;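 also: reporter induced by TNF-alpha stimulation; 100% = median of stimulated DMSO wells and 0% = no signal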
STAT1 act-2 – STAT1 activation in STAT3 activator counter-screen | NIH 3T3 STAT1-luciferase reporter, IFN-gamma, luminescence | activation (% of control), % at 5.7 µM | AID 1318 | actives 13% (n = 1,200) | shares compounds with STAT3 act-1;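 active = activation above the solvent-only control well mean plus 3 SD, set per screening run, cut at about 120% in these data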;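 also: 100% = IFN-gamma with DMSO median signal so 100% means no change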
* = called active by the depositor.

`Cc1ccc2cccc(NC(=S)NC(=O)c3c(Br)cnn3C)c2n1` gave STAT3 inh -44, NF-kB neuron act 1.1, STAT1 act-1 99, STAT3 act-1 139*, STAT1 inh 1, APP 5'UTR act -2, STAT3 act-2 117, NFkB act STAT3ct 108 and STAT1 act-2 103.
Screening CCc1cc(C(N)=S)ccn1 returned APP 5'UTR act 3.
CC(C)C(=O)Nc1cccc(-c2cn3ccsc3n2)c1 was read as STAT3 inh 10, NF-kB neuron act 1.2, STAT1 act-1 116, STAT3 act-1 94, STAT1 inh -16 and APP 5'UTR act -1.
Cn1nc(-c2ccc(Cl)cc2)c2cc(C(=O)NCCCN3CCCC3)sc21 was read as STAT3 inh -67, NF-kB neuron act 1.2, STAT1 act-1 97, STAT3 act-1 166*, STAT1 inh 3, APP 5'UTR act 10, STAT3 act-2 155*, NFkB act STAT3ct 108 and STAT1 act-2 98.
For CCOc1cc(-c2ccc(N)c(OCC)c2)ccc1N the results were STAT3 inh -61, NF-kB neuron act 0.96, STAT1 act-1 98, STAT3 act-1 155*, STAT1 inh 2, APP 5'UTR act -7, STAT3 act-2 136*, NFkB act STAT3ct 102 and STAT1 act-2 98.
Screening O=C(CCCn1c(=S)[nH]c2ccsc2c1=O)Nc1ccc2c(c1)OCCO2 returned STAT3 inh 31, NF-kB neuron act 0.46, STAT1 act-1 80, STAT3 act-1 77, STAT1 inh 21 and APP 5'UTR act 14.
`CCN(CC)c1ccc(/C=N/N2CCN(Cc3ccccc3)CC2)c(O)c1` gave STAT3 inh 9, NF-kB neuron act 1.3, STAT1 act-1 97, STAT3 act-1 91, STAT1 inh 4 and APP 5'UTR act 7.
`CCN(CC)C(=O)c1sc(NC(=O)c2ccoc2C)c(C(=O)OC)c1C` gave STAT3 inh 8, NF-kB neuron act 1.1, STAT1 act-1 108, STAT3 act-1 97, STAT1 inh -11 and APP 5'UTR act -1.
For Brc1ccc(-c2cn3c(n2)CCc2ccc4cccnc4c2-3)cc1 the results were STAT3 inh -67, NF-kB neuron act 0.54, STAT1 act-1 96, STAT3 act-1 157*, STAT1 inh 5, APP 5'UTR act 8, STAT3 act-2 149*, NFkB act STAT3ct 101 and STAT1 act-2 89.
O=C(O)C1Cc2[nH]cnc2C(c2ccccc2O)N1 (stereo not drawn) was read as STAT3 inh -48, NF-kB neuron act 0.9, STAT1 act-1 94, STAT3 act-1 143*, STAT1 inh 7, APP 5'UTR act 13, STAT3 act-2 172*, NFkB act STAT3ct 103 and STAT1 act-2 115.
`O=C(Nc1nc(-c2cccs2)cs1)c1cccc(S(=O)(=O)N2CCCCCC2)c1` gave STAT3 inh -41, NF-kB neuron act 0.92, STAT1 act-1 117, STAT3 act-1 140*, STAT1 inh -19, APP 5'UTR act 31, STAT3 act-2 133, NFkB act STAT3ct 111 and STAT1 act-2 125*.
Screening CC(/C=N/NC(=O)Cc1cccs1)=C\c1ccccc1 returned STAT3 inh -17, NF-kB neuron act 1.9, STAT1 act-1 124, STAT3 act-1 115, STAT1 inh -26 and APP 5'UTR act 77.
Screening CC1CC(C)CN(C(=O)CSCC(=O)Nc2nc(-c3cccs3)cs2)C1 (stereo not drawn) returned STAT3 inh -44, NF-kB neuron act 1.3, STAT1 act-1 90, STAT3 act-1 136*, STAT1 inh 11, APP 5'UTR act 8, STAT3 act-2 126, NFkB act STAT3ct 102 and STAT1 act-2 98.
